Compounds with a hit are over-represented: about 4.2% of the library has one in this group of screens.
SENP1 inh = inhibitors of human SENP1 SUMO protease catalytic domain | Q9P0U3 | recombinant SENP1 catalytic domain, CyPet-SUMO1-YPet FRET cleavage | inhibition, % at 10 µM | 0.21% of 360,000 active | AID 624204;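 active = inhibition at least 30% at 10 µM, raw YFP signal under a set limit, fluorescence ratio 0.5 to 1.5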;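 also: 0% = enzyme with DMSO and 100% = no enzyme wells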
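Test system: hSENP1 catalytic domain, recombinant; Amount: 20 pM final SENP1 enzyme; Medium: Tris pH 8 buffer plus EDTA, NaCl, BME, BSA, NP40, catalase; Schedule: 50 min enzyme reaction, room temperature, light-protected; Technique: FRET fluorescence in CFP and YFP emission channels; Controls: no-enzyme wells low, DMSO-plus-enzyme wells high control.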
PfM18AAP inh = PfM18AAP enzyme inhibition; inhibition, % at 7.35 µM; 1.2% of 290,000 active; recombinant PfM18AAP, H-Glu-NHMec fluorogenic cleavage; AID 1822;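 active = inhibition above the campaign mean inhibition over all tested compounds plus 3 SD, cut at about 28% in these data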;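 also: 0% = plate median of test compound wells and 100% = 2 mM ZnCl2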
HDAC3 inhib = blocks human histone deacetylase 3; 0.15% of 320,000 active; recombinant HDAC3, fluorogenic peptide/trypsin coupled, fluorescence; inhibition, % at 8.3 µM; AID 2718; in the data active = inhibition above about 26%, passing the limit was not always enough
AHR activator = activators of human aryl hydrocarbon receptor. P35869. AHR-responsive luciferase reporter cells, luminescence. AID 2796. 2.5% of 320,000 active. activation, % at 5 µM; in the data active = activation above about 47%;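 also: 0% = vehicle wells and 100% = reference agonist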
Target sequence (P35869 whole entry, looked up): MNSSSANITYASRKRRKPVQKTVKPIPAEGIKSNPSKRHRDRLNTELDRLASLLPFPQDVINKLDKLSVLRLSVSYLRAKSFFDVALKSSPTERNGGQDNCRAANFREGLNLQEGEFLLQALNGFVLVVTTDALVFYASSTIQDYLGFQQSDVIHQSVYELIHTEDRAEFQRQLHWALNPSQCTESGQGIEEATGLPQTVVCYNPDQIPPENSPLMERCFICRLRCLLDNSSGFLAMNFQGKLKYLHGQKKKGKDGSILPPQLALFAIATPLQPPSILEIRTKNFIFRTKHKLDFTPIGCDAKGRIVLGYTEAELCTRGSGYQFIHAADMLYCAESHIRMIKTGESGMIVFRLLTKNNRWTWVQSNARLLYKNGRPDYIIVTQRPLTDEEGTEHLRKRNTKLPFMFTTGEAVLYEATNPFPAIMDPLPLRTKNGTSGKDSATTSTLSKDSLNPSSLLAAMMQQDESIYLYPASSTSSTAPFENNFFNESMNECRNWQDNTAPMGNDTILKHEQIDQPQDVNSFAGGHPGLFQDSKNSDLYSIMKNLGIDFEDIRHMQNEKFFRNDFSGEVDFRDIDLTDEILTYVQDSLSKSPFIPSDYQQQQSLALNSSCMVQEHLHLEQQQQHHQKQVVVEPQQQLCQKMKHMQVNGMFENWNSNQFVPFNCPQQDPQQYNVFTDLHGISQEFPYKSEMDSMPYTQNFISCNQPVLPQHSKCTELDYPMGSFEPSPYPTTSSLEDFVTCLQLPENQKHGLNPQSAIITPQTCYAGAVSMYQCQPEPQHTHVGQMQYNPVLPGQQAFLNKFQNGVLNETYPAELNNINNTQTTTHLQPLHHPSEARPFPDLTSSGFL
CTSL1 counter = cathepsin L1 inhibition, PFM18AAP counter-screen | recombinant F. hepatica cathepsin L1, Z-Leu-Arg-MCA fluorescence | 0.49% of 300,000 active | inhibition, % at 5.96 µM;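 active = inhibition above the mean of all tested compounds plus 3 SD, set per screening campaign, cut at about 17% in these data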;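 also: 0% = plate median of test compound wells and 100% = 1 µM Z-Phe-Ala-diazomethylketone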
FXN GAA850 act = activators of GAA850 frataxin (FXN) promoter; HEK293 lucGAA850 FXN promoter luciferase reporter, 24 h; percent of 10 µM SAHA response; activation, % at 6 µM; 0.56% of 360,000 active; AID 540364;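 active = activation above the average of all compounds screened plus 3 SD, cutoff fixed separately per campaign, cut at about 7.5% in these data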;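 also: 0% = DMSO wells and 100% = 10 µM SAHA wells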
GAA30 FXN cntr = activates GAA30 frataxin promoter, counter-screen for GAA850 activators. shares compounds with FXN GAA850 act. HEK293 lucGAA30 FXN promoter luciferase, 24 h; DMSO = 0%, 5 µM ipriflavone = 100%. activation, % at 6 µM. 66% of 1,900 active;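 active = mean activation above the mean of solvent-only control wells plus 3 SD, cut at about 22% in these data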;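 also: counterscreen of GAA850 promoter hits where activity marks nonselective or luminescence artifacts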
FXN GAA850 conf = GAA850 FXN promoter activation confirmation; activation, % at 6 µM; HEK293 lucGAA850 FXN promoter luciferase reporter, 24 h; 100% = activation by SAHA; 86% of 1,900 active; shares compounds with FXN GAA850 act; AID 588351;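 active = mean activation above a set limit taken from the primary screen, cut at about 8% in these data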;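 also: 0% = DMSO wells and 100% = 10 µM SAHA wells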
* = called active by the depositor; / = no result given; ! = a repeat was not active.

SMILES | SENP1 inh | PfM18AAP inh | HDAC3 inhib | AHR activator | CTSL1 counter | FXN GAA850 act | GAA30 FXN cntr | FXN GAA850 conf
NC(Cc1ccc(C(F)(F)F)cc1)c1csc(NC(=O)Nc2ccccc2Cc2ccccc2)n1 (centres undefined) | 1 | / | / | / | / | 15* | 20 | 15*
O=C(/C=C/c1ccccc1)c1ccccc1 | 2 | 20 | 2 | -4 | -1 | 0 | / | /
CCOC(=O)C(C#N)=CN1CCNc2ccccc21 | 2 | / | / | / | / | 1 | / | /
Cn1c(NCCc2ccncc2)nc2cc(-c3cccc(C(F)(F)F)c3)sc2c1=O | -1 | / | / | / | / | 0 | / | /
COc1ccc(-c2csc3nc(-c4cccnc4)nc(Cl)c23)cc1OC | -5 | 10 | 3 | -13 | 5 | 1 | / | /
CCc1cc(C(=O)Nc2nc(-c3ccccn3)cs2)sc1C | 11 | / | 7 | 30 | / | -1 | / | /
CC(C)OC(=O)n1c(=S)oc2ccccc21 | 2 | -1 | 1 | 1 | -2 | 3 | / | /
Cc1ccc(NCC(=O)N/N=C\C(Br)=C\c2ccccc2)cc1 | 0 | 2 | -7 | 17 | -4 | 13* | 15 | 11*
CCC(C)(C)n1nnnc1C(C(C)C)N(Cc1cccnc1)Cc1ccco1 (centres undefined) | 1 | -1 | / | -3 | 0 | 1 | / | /
CC(=O)Oc1ccc(C(=O)Cc2ccccn2)c(O)c1 | 0 | 4 | 6 | 0 | -22 | 11* | 23* | 12*
COc1ccc(CCNC(=O)CSc2nc3ccsc3c(=O)n2Cc2ccccn2)cc1OC | -9 | / | / | / | / | 1 | / | /
COC[C@H]1CCCN1[C@@H]1CS(=O)(=O)N[C@H]1COCc1ccccc1 | -4 | / | / | / | / | / | / | /
CC(=O)N1CCC(=NNC(=O)c2cccs2)CC1 | 0 | -6 | -2 | 21 | -1 | 8.7* | 11 | 1
C[C@@H]1CN([C@@H](C)CO)C(=O)CCCn2nncc2CO[C@@H]1CN(C)S(=O)(=O)c1ccc(F)cc1 | 1 | / | / | / | / | 1 | / | /
CCS(=O)(=O)N1Cc2cc(C(=O)N(C)C)nc(-c3cccc(-c4ccc(F)cc4)c3)c2[C@H]1CCO | 1 | / | / | / | / | / | / | /
C/C(=N/NC(=O)c1ccc(Br)o1)C(C)C | 4 | 1 | 0 | 16 | -2 | 9.1* | 16 | 7
CCCCN(C(=O)CCCSc1nc2ccccc2[nH]1)c1c(N)n(Cc2ccccc2)c(=O)[nH]c1=O | -6 | -5 | 7 | -1 | 0 | 2 | / | /
NC(CCc1ccccc1)c1csc(NC(=O)NCCc2ccccc2)n1 (centres undefined) | -2 | / | / | / | / | 2 | / | /
CCOC(=O)CC1(NC(=O)C2CCC(=O)N(Cc3ccccc3OC)C2)CCCCC1 (centres undefined) | 1 | -4 | 1 | / | / | -1 | / | /
O=S(=O)(Nc1cccnc1)c1cccc(C(F)(F)F)c1 | 0 | 19 | -5 | 3 | -8 | -1 | / | /
c1ccc2c(c1)C1=NCCN1c1ccccc1-2 | 0 | / | / | / | / | 33* | 6 | 150*
NC(CCc1ccccc1)c1csc(NC(=O)Nc2ccccc2Oc2ccccc2)n1 (centres undefined) | -2 | / | / | / | / | 11* | 9 | 16*
COc1cccc(Nc2nc(C(N)CCc3ccccc3)cs2)n1 (centres undefined) | -7 | / | / | / | / | 8.3* | -4 | 7.7*
COc1ccc(Nc2nc3nonc3nc2N2CCCCC2)cc1 | 2 | 5 | 2 | 11 | 1 | -1 | / | /
O=C(O)CNC(=O)C1(NC(=O)OCc2ccccc2)CCCC1 | 3 | / | / | / | / | 0 | / | /
SMILES | SENP1 inh | PfM18AAP inh | HDAC3 inhib | AHR activator | CTSL1 counter | FXN GAA850 act | GAA30 FXN cntr | FXN GAA850 conf
CCCCn1cnc2c(SCc3ccccc3)nc(N)nc21 | 2 | / | / | / | / | 7 | / | /
CCOc1ccc2nc(SCC(=O)c3cccs3)sc2c1 | 2 | -4 | / | 28 | 0 | 8.6* | 102* | 29*
COc1ccc(CNC(=O)C2CCN(S(=O)(=O)c3c(C)noc3/C=C/N(C)C)CC2)cc1 | -1 | -6 | 5 | 1 | 3 | 0 | / | /
O=c1[nH]c2ccccc2nc1/C=C(\O)c1cccs1 | -28 | -5 | 5 | 48* | 4 | 11* | 116* | 41*
CN=C1SC(CC(=O)Nc2ccc(N3CCOCC3)cc2)C(=O)N1C (centres undefined) | 0 | 5 | 3 | 7 | -1 | 13* | 15 | 3
CC(C)Oc1ccc(C(=O)Nc2cccc(S(=O)(=O)N3CCCC3)c2)cc1 | 2 | / | -3 | 11 | / | -4 | / | /
COC(=O)Nc1ccc(OCc2ccccc2)cc1 | 2 | 0 | 0 | -1 | -3 | 10.0* | 89* | 32*
Cc1nc(NC(=O)c2ccc(Br)s2)sc1C(=O)N(C)C | -1 | -9 | 6 | 5 | 3 | 8.4* | 115* | 33*
COc1cc(/C=N/NC(=O)c2sc(N)c(C#N)c2C)ccc1O | -5 | -10 | 12 | 40 | 4 | 11* | -13 | 44*
CCOC(=O)[C@@H]1[C@H]2COc3ccc(Br)cc3[C@@H]2N2C(=O)N(c3cccc(Cl)c3)C(=O)[C@@]12C | 2 | / | 15 | -1 | / | 9.9* | -9 | 0
O=C(NC12CC3CC(CC(C3)C1)C2)c1cc([N+](=O)[O-])ccc1N1CCOCC1 | -1 | 5 | 2 | -3 | -4 | 10* | 17 | 10*
COC(=O)CCS(=O)(=O)c1nc(-c2ccccc2)cc(C(F)(F)F)n1 | 1 | -4 | -4 | 1 | 1 | 7 | / | /
COCCn1c(-c2ccc(Br)cc2)csc1=Nc1cccnc1 | 0 | 5 | 3 | 11 | -1 | -1 | / | /
COc1cc(CNc2ccc3[nH]c(=O)[nH]c3c2)ccc1OCc1ccccc1F | 2 | -26 | -7 | -1 | 3 | 7.7* | 33* | 20*
CC(C)CN(C(=O)COC(=O)CCSc1ccc(Cl)cc1)c1c(N)n(Cc2ccccc2)c(=O)[nH]c1=O | -6 | / | / | / | / | 1 | / | /
C#CCOc1ccc(CNC[C@H]2O[C@@H](n3cnc4c(N)ncnc43)[C@H](O)[C@@H]2O)cc1 | 1 | / | 9 | 0 | / | 2 | / | /
O=S1(=O)CCN(c2ccccc2CC(c2c[nH]c3ccccc23)c2c[nH]c3ccccc23)CC1 | 1 | / | / | / | / | 16* | 42* | 21*
O=C(CSc1nnc(NC(=O)c2ccccc2)s1)NC1CCCC1 | 3 | 0 | 1 | 8 | 5 | 1 | / | /
COc1cc(OC)c(OC)cc1/C=N/Nc1ncnc2c1[nH]c1ccccc12 | -59 | 8 | -5 | 36 | 0 | 7.9* | 16 | 18*

Screens from PubChem BioAssay.
